Experimental data reported in ChEMBL document CHEMBL3259631, “Identification of the first potent, selective and bioavailable PPARα antagonist” (Bioorg Med Chem Lett, 2014).
≈ marks a conversion by molar mass, not a printed value. Calls of active or inactive are those of the source. The calls are words filed in the database; no cut-off is given here.

How the values were obtained:
[1] = molecular target: T1, Peroxisome proliferator-activated receptor alpha (Homo sapiens, UniProt Q07869); experiment: Agonist activity at human PPAR-alpha
T1 sequence (Q07869 whole entry): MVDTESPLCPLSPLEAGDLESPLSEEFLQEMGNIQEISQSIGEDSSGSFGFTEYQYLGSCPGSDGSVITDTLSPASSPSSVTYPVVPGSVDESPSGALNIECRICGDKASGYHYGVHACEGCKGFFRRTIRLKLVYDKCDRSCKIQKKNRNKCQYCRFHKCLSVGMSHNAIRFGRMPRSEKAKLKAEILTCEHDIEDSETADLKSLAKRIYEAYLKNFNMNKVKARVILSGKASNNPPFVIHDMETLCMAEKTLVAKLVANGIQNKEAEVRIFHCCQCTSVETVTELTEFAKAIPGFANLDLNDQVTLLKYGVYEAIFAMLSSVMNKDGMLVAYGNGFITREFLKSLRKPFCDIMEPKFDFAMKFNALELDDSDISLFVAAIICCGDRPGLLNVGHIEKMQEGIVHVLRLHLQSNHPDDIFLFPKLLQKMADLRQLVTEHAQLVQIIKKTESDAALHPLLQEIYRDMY

[2] = molecular target: T2, Peroxisome proliferator-activated receptor gamma (Homo sapiens, UniProt P37231); experiment: Inhibition of human PPAR-gamma
T2 sequence (P37231 whole entry): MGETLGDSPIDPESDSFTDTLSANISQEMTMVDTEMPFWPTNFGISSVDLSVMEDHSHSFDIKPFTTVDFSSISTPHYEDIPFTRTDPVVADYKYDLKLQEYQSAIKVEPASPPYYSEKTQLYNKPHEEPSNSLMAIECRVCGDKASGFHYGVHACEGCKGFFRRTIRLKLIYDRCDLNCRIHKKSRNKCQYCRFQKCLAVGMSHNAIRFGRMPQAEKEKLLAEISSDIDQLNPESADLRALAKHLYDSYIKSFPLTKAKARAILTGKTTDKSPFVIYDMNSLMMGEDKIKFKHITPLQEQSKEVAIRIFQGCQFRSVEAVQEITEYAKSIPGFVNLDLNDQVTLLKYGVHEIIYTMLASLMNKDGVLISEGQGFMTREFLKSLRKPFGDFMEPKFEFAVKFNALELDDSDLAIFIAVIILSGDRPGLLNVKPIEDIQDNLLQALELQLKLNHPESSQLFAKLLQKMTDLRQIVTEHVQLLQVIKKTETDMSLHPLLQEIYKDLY

[3] = molecular target: T3, Peroxisome proliferator-activated receptor delta (Homo sapiens, UniProt Q03181); experiment: Inhibition of human PPAR-delta
T3 sequence (Q03181 whole entry): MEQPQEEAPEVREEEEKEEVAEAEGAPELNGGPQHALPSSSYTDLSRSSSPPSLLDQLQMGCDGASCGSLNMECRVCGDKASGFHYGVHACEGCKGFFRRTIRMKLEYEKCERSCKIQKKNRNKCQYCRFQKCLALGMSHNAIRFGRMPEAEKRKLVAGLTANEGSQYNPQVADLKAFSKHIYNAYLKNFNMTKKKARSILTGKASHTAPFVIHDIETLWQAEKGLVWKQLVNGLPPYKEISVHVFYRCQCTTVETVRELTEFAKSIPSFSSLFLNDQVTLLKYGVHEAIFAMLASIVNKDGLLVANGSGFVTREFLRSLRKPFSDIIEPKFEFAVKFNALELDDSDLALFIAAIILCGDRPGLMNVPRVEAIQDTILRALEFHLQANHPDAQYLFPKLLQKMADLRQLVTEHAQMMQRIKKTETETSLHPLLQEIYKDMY

[4] = molecular target: T1, Peroxisome proliferator-activated receptor alpha; experiment: Antagonist activity at human PPAR-alpha assessed as inhibition of GW7647-induced effect after overnight incubation by cell-based luciferase reporter gene assay
[5] = Cmax in CD-1 mouse at 30 mg/kg, ip after 1 hr; format: ADME, organism-based; set-up: dose 30 mg/kg, route intraperitoneal; settings: in vivo
In short: (§1)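 Mouse pharmacokinetics in CD1 mice given a single intraperitoneal dose of 30 mpk, formulated in saline or in 98% saline/2% tween.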

Mus musculus = experiment: Reduction in plasma FGF21 level in C57Bl/6 mouse at 30 mg/kg, ip administered for 4 days followed by fasting for last 48 hrs measured 4 hrs post last dose by ELISA; format: functional, organism-based; set-up: dose 30 mg/kg
In short: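 C57Bl/6 mice received intraperitoneal drug or saline vehicle daily for four days, with 48 h fasting starting on day 2. Four hours after the final dose, blood was taken by terminal cardiac puncture into EDTA. Plasma FGF21 was measured by ELISA and compared against vehicle by t test.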

[6] = molecular target: T1, Peroxisome proliferator-activated receptor alpha; experiment: Antagonist activity at GST-tagged PPAR-alpha (unknown origin) assessed as inhibition of GW7647-induced effect after 2 hrs by TR-FRET assay
[7] = Solubility of the compound in aqueous buffer at pH 7.4 after 24 hrs by LC-MS/MS analysis; format: physicochemical
In short: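 Compound from a 10 mM DMSO stock was added to pH 7.4 buffer, vortexed 2 min, then shaken on an orbital shaker for 24 h at room temperature. Samples were then vacuum-filtered through a polycarbonate membrane before measurement.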

Glucocorticoid receptor = molecular target: T4, Glucocorticoid receptor (Homo sapiens, UniProt P04150); experiment: Inhibition of human glucocorticoid receptor
T4 sequence (P04150 whole entry): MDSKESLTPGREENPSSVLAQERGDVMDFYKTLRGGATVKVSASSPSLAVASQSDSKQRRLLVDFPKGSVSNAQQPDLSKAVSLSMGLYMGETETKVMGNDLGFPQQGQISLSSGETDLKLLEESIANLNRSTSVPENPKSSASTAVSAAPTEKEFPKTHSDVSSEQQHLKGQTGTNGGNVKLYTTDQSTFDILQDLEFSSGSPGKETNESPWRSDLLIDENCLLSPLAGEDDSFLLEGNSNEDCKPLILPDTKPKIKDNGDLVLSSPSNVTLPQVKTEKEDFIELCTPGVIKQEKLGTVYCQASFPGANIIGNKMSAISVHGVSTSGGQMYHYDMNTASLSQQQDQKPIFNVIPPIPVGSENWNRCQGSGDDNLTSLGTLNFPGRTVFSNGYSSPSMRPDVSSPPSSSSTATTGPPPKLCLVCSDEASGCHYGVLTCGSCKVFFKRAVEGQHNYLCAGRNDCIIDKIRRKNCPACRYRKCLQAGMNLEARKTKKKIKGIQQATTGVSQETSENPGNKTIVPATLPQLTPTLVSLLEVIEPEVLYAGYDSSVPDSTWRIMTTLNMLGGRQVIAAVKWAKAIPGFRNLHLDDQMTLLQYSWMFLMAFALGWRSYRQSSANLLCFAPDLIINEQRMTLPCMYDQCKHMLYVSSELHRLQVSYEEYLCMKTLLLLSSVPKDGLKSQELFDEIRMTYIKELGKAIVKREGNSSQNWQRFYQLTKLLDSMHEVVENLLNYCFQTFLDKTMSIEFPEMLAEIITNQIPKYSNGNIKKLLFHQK

Plasma = experiment: Metabolic stability in mouse plasma assessed as compound remaining at 1 uM after 24 hrs by LC-MS/MS analysis; format: ADME, cell-free; settings: 24 h, 1 µM
In short: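 A 30 mM DMSO stock was diluted to 100 µM in acetonitrile, then spiked into thawed mouse plasma (1 µM final) and incubated at 37 °C. Aliquots were precipitated in acetonitrile containing buspirone, shaken 5 min and centrifuged at 4000g for 10 min. Supernatant was analysed by LC-MS/MS. Percent remaining = concentration at each time / t0 concentration × 100; mean of at least three experiments.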

Estrogen receptor beta = Estrogen receptor beta (Homo sapiens, UniProt Q92731); experiment: Inhibition of human estrogen receptor beta
Sequence of Estrogen receptor beta (Q92731 whole entry): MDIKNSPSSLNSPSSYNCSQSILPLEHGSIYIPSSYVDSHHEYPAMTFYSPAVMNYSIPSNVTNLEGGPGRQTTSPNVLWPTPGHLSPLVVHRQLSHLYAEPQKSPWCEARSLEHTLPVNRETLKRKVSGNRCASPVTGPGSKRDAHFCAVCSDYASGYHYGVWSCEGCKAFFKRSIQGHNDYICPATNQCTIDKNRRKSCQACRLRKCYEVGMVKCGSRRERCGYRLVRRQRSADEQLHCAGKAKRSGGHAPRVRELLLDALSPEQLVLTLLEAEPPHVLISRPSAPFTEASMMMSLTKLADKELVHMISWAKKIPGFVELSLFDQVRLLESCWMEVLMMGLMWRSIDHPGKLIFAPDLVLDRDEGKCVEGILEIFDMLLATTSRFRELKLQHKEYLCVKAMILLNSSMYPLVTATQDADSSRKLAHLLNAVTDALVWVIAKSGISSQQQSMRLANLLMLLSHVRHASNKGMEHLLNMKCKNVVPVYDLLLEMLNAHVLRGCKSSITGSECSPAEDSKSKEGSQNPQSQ

[8] = molecular target: T5, Thyroid hormone receptor beta (Homo sapiens, UniProt P10828); experiment: Inhibition of human thyroid hormone receptor-beta
T5 sequence (P10828 whole entry): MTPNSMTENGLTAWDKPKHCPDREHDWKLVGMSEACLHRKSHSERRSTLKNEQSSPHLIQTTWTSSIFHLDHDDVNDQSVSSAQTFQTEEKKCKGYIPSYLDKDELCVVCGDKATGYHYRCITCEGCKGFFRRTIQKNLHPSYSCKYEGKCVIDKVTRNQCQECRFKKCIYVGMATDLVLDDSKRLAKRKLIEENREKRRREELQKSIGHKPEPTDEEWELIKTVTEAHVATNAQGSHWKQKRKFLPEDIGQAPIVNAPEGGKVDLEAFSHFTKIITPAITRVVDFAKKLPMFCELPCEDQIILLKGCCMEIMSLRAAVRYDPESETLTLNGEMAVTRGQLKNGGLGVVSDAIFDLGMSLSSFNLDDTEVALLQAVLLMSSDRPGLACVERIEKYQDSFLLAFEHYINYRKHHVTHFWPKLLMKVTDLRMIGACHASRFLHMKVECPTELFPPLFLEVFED

[9] = AUC in CD-1 mouse at 30 mg/kg, ip; format: ADME, organism-based; set-up: dose 30 mg/kg, route intraperitoneal; settings: plasma; in short: as §1

- EC50 [1]: > 100 µM
- IC50 [2]: 15 µM
- IC50 [3]: 6 µM
- IC50 [4]: 0.077 µM
- Cmax [5]: 1200 nM
- EC50 [6]: 1.4 µM
- solubility at 24 h [7]: 1.5 µM (≈ 0.915 µg/mL)
- IC50 (Glucocorticoid receptor): 32.5 µM
- Stability (Plasma): 140.6%
- IC50 (Estrogen receptor beta): 15.2 µM
- IC50 [8]: > 100 µM
- AUC [9]: 3400 ng·h/mL
Compound: CCn1c(CCCc2ccc(-c3ccc(NS(=O)(=O)c4ccccc4)cn3)cc2)nn(Cc2ccc(C(C)(C)C)cc2)c1=O
- Activity (Mus musculus): Active
